Experimental data: ChEMBL document CHEMBL4513216, “Probing the Open Global Health Chemical Diversity Library for Multistage-Active Starting Points for Next-Generation Antimalarials” (ACS Infect Dis, 2020)

Assay: Toxicity liver stage against HepG2, at 10uM
Assay type: cell-based
Set-up: test concentration 10 uM, cell line HepG2-A16-CD81EGFP
Settings: human, HepG2-A16-CD81EGFP cells; read-out: INHIBITION
Method in brief: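 Uninfected HepG2-A16-CD81EGFP cells, 3 × 10^3 per well, 1536-well, plated on prespotted compound at 10 μM final, parasite-free screening media added to match infected plates; puromycin 10 μM positive, DMSO 0.5% negative; run in parallel with 48 h PbLuc assay at 37 °C, 5% CO2; viability by CellTiter-Glo luminescence, normalized to controls.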

Structure (SMILES)	cytotoxicity at 10 µM [%]
CCn1c(C(=O)N2CCN(C(=O)NC(C)C)CC2)cc2ccccc21	-1.94
Cc1ccc(-c2nc(CN3CCc4c(ncn4C)C3)cs2)o1	-11.3
CCOCC1CN(C(=O)COc2ccccc2C)Cc2ncn(C)c21 (centres undefined)	0.78
CC(C)CN1CCn2nc(CNc3ncnc4[nH]ccc34)cc2C1	-0.531
O=C(c1cscn1)N1CCC2(CCN(Cc3nccs3)CC2)CC1	-71
COC1CCN(C(=O)CCn2ccc(=O)[nH]c2=O)CC1	-4.73
COc1cccc(C(=O)Nc2n[nH]c(C3CCCO3)n2)c1 (centres undefined)	6
CN(C)C(=O)CN1CCC2(CC1)C[C@@H](O)[C@H](c1ccccc1)NC2=O	-22.4
CCC(=O)N1CCC2(CC1)COCCN2Cc1ccc(F)cc1	-76.5
COc1ccc(-c2ccnc3nc(N4CCCC4)[nH]c(=O)c23)cc1OC	9.29
CC(C)[C@@H](CO)Nc1cc(-c2cn[nH]c2)ncn1	-11.3
CCCS(=O)(=O)N1C[C@@H](c2nc(C)no2)C[C@H]2OCC[C@H]21	-130
CCNC(=O)NCC(CC)(OC)c1ccccc1 (centres undefined)	2.05
CN(C)C(=O)CN1C(=O)C[C@@H]2[C@@H]1CCN2Cc1cccc(C#N)c1	-61.3
NC(=O)CN1CCC(c2csc(Nc3cnccn3)n2)CC1	-2.19
O=C(NCC1CC1)C1CN(Cc2cccs2)Cc2ccnn2C1 (centres undefined)	-3.94
CN(C)c1ncccc1NC(=O)C1CN(Cc2ccccc2)CCO1 (centres undefined)	0.499
CN(C)c1cc(CNC(=O)c2cn(-c3ccc(F)cc3)nn2)ccn1	11.5
CCc1c(C)sc2nc3n(CCN4CCOCC4)nc(SC)n3c(=O)c12	1.09
CCCC(C)CN1CCC(n2cc(CCCO)nn2)CC1 (centres undefined)	3.22
NC(=O)NCC1CCCCN1Cc1nc(-c2ccco2)no1 (centres undefined)	-6.06
Cc1cc2cc(CNC3CCN(CC(=O)N(C)C)CC3)oc2cc1C	-5.95

Structure (SMILES)	cytotoxicity at 10 µM [%]
c1csc(-c2nc(CN3CCOC(Cn4cncn4)C3)co2)c1 (centres undefined)	-11.8
CCN1CCCC(O)(CNCc2ccc3c(c2)OCO3)C1 (centres undefined)	2.34
Cc1ccc(S(=O)(=O)NC(=O)COc2cccc(C#N)c2)c(C)c1	3.73
Cc1ccc(-c2nnc(C(C)NCCn3cc(C)cn3)o2)cc1 (centres undefined)	-15.8
COc1ccc(OC)c(-c2nc(CN(C)Cc3nonc3C)c(C)o2)c1	13.5
CC(C)C(C)N(C(=O)Cn1nc2n(c1=O)CCCCC2)C1CC1 (centres undefined)	-5.77
CN1N=C(C(=O)NCc2ccc3c(c2)CCCN3C)CCC1=O	-0.602
Cn1cc(-c2ccnc(NCC3CCCCO3)n2)cn1 (centres undefined)	-131
Cn1cc(CN2CCCCC2c2ccc(-c3cccc(F)c3)nc2)cn1 (centres undefined)	6.77
CCOc1ccc(C(=O)N2CCCC2c2c(C)nn(C)c2Cl)cn1 (centres undefined)	-12.4
CC1(C(=O)NC2CCCC2)CCCN(c2cnccn2)C1 (centres undefined)	-5.81
NC(=O)Nc1cccc(CNC(=O)CCCOCc2ccccc2)c1	-8.06
Cc1cnc(N2CCC[C@@H]3CN(CC(=O)N(C)C)C[C@@H]32)nc1	11.4
O=C(NCCc1c[nH]cn1)c1ccc2c(c1)C(=O)N(C1CCCC1)C2=O	-6.09
CN(Cc1ccco1)C(=O)C1=NN(C)C(=O)CC1	-144
Cn1cc(Cl)c(CN2CCn3nc(C(=O)N4CCCC4)cc3C2)n1	2.42
CC[C@@H]1N(Cc2nccs2)CCC[C@]12CCC(=O)N2C	0.287
NC(=O)CN1CC(O)c2ccccc2S1(=O)=O (centres undefined)	4.37
CC(C)CNC(=O)[C@H]1C[C@H]2CN(C(=O)NCC3CCCCC3)C[C@@H]1O2	-4.81
Cc1cnc(N2C[C@H]3CCCC(N(C)Cc4ccccn4)[C@H]3C2)nc1 (some centres undefined)	-104
CCC(=O)N1C[C@@H]2CCN(c3cnccn3)C[C@@H]2C1	-13.2
CC(C)NC(=O)Nc1nc2c(s1)CN(C(=O)NCc1cccs1)CC2	33

Structure (SMILES)	cytotoxicity at 10 µM [%]
O=c1[nH]c(CCN2CCCC2Cn2cccn2)nc2ccccc12 (centres undefined)	-8.05
CC(C)CNC(=O)Cn1cc(C(N)=O)c(-c2ccccc2)n1	-6.98
Cc1ccc(C(=O)N2CCC3(CCCC3)CC2)c(=O)[nH]1	2.24
O=C(Cc1cccs1)NCCNc1nccc(C(F)(F)F)n1	10.9
CCN(Cc1nnnn1C1CC1)c1cc(C)ccc1C	9.21
Cc1cc(C(=O)N2CC[C@H](OCC3CC3)[C@@H]2Cc2cccnc2)no1	-6.44
COc1nn(C)cc1C(=O)NCC(=O)Nc1cccnc1	-8.75
CN(C)Cc1ccnc(C2CN(Cc3c(F)cccc3F)CCO2)n1 (centres undefined)	-3.14
C=C1c2ccccc2C(=O)N1CCC(=O)N1CCNC(=O)C1	-4.12
Cc1nnn2c1COC(CNCc1ccncc1)C2 (centres undefined)	7.48
CN(C)CCN(CC1CCCO1)S(=O)(=O)NCc1ccccc1 (centres undefined)	0.666
CCOCc1cccc(S(=O)(=O)N2CCSCC2)c1	1.26
COc1ccc(NC(C)C(=O)N2CCN(c3ncccn3)CC2)cn1 (centres undefined)	-4.71
Cc1ccc(C(C)(O)CNC(=O)c2scnc2C)o1 (centres undefined)	-1.42
O=C1CC(NS(=O)(=O)c2cccc(F)c2)CN1 (centres undefined)	-5.89
Fc1ccccc1CN1CCC[C@@H](Cn2nnc(-c3cccs3)n2)C1	4.77
Cc1ccccc1-c1noc(-c2ccc(NCC3COCCO3)nc2)n1 (centres undefined)	3.41
CN(C)CC1CN(Cc2nnc(C(C)(C)C)o2)CCO1 (centres undefined)	-4.17
CC(C)(C)C(=O)NCCCC(=O)NC(C)(C)c1ccc2c(c1)OCO2	12.1
CSCc1cccc(S(=O)(=O)Nc2cc(C)on2)c1	6.27
Cc1ccc(CN2CC[C@H]3C[C@H](c4nc(C5CC5)cs4)O[C@@H]3C2)o1	3.81
O=C(c1ccccc1)N1CC[C@H]2C[C@H](c3nccs3)O[C@@H]2C1	8.39

Structure (SMILES)	cytotoxicity at 10 µM [%]
Cc1noc(C)c1C(=O)N1CCC2(CC(N(C)c3ccncn3)C2)C1 (centres undefined)	-5.94
OC1CCN(c2ccnc(NCCc3ccccc3Cl)n2)C1 (centres undefined)	39.3
CC(C)c1cc(NC(=O)CN2CCc3nn(C)c(=O)cc3C2)on1	-4.44
O=C(c1c[nH]cn1)N1CCCn2c(CN3CCCCC3)nnc2C1	-3.03
Cc1nnc(NC(=O)NCc2ccc(OC3CCCC3)nc2)s1	0.141
Cc1cc(NC(=O)NCC(C)N2CCc3ccccc32)no1 (centres undefined)	-6.34
Cc1oc(C)c(C(=O)NS(=O)(=O)c2ccc3c(c2)OCCCO3)c1C	6.08
O=C(NC[C@]12COC[C@H]1CN(Cc1nccs1)C2)c1cscn1	-1.11
CC(C)n1c2ccccc2c2c1cc(C(=O)O)n2C(=O)N(C)C	-94.3
O=C(NCCCc1nc(=O)[nH][nH]1)c1ccc(Cl)cn1	-47.6
CCC1CN(C(=O)COc2ccc(C(=O)NC3CC3)cc2)CCO1 (centres undefined)	-4.39
CC(C)n1ccnc1CN1CCCC1c1cccc(-n2ccnc2)n1 (centres undefined)	-25.1
CC(=O)Nc1ccc(CN2C[C@@H]3CC[C@H]2CN(c2ncccn2)C3)cc1	-0.0298
Cc1ccc(C(=O)NCc2cc(F)ccc2N2CCCN(C)CC2)o1	-9.7
CCC1CN(c2nnc(C)c(C)c2C#N)CCO1 (centres undefined)	-0.678
Cc1ccc(C(=O)N2CCN3C[C@H](Oc4cncnc4)C[C@H]3C2)cn1	5.01
Cn1ncnc1-c1ccnc(N2CCC(C(O)c3cccs3)CC2)n1 (centres undefined)	-39.2
CCS(=O)(=O)CC(=O)NC(C)c1ccc(F)cc1F (centres undefined)	1.73
CC(C)COC(C)C(=O)NCc1ccc(Cn2ccnc2)cc1 (centres undefined)	-2.65
CCn1cc(-c2nn3c(C(F)(F)F)nnc3s2)cn1	-12.3
CC(=O)c1ccc(S(=O)(=O)NCC2CCN(c3cnccn3)CC2)cc1	0.723
O=C(c1cncs1)N1CCOCC(Cc2ccncn2)C1 (centres undefined)	1.13

Structure (SMILES)	cytotoxicity at 10 µM [%]
O=C1C(NCc2nnc3n2CCCC3)CCN1c1ccccc1Cl (centres undefined)	-7.42
COCCc1ncc(CN2CCC(Oc3ccccc3C)CC2)cn1	4.67
CC(C)(C)OC(=O)N1CCC(NC2CC2)CC1	-5.64
Cc1c(CNCC(C)Oc2cccnc2)c2ccccc2n1CC(N)=O (centres undefined)	-141
Cc1ncc(CNC2CC(=O)N(CCc3cccc(Cl)c3)C2)n1C (centres undefined)	-133
CCn1cc(NC(=O)CN2C(=O)CC(C)(C)c3ccccc32)cn1	-1.7
Cc1cnnn1Cc1nnn2c1CN(Cc1ccccn1)CCC2	9.73
C[C@@]1(O)CCN(C2CCOCC2)C[C@H]1n1ccc(=O)[nH]c1=O	4
Cc1cc(NCCO)nc(N2CCCC2)c1C#N	-7.02
CCN(Cc1ccc2c(c1)OCCO2)C(=O)c1ccc(C)[nH]c1=O	-4.6
Cc1ccc(C(C)NC(=O)Cc2c(C)nc3c(c2C)c(=O)[nH]n3C)o1 (centres undefined)	-16.3
Cc1cnc(C(=O)N(CCN(C)C)Cc2ccc(Cl)cc2)cn1	1.58
CCOc1ccc(NC(=O)NCCCN(C)S(C)(=O)=O)cc1C	2.79
Cc1nc(N2CCCN(C(=O)c3ccsc3)CC2)c2cnn(C)c2n1	-10.8
CC(=O)N1CCCC1c1cccc(Cc2ccccc2Cl)n1 (centres undefined)	1.58
Cc1ccc(CN2CC[C@@H]3[C@@H]2CCN3C(=O)Cc2cccs2)o1	-119
Cc1ccc(CN[C@@H]2COC[C@H]2c2ccc(F)cc2)cc1C	9.07
Cc1n[nH]c(SCCNC2CCN(c3nc4ccccc4s3)CC2)n1	-6.92
CN(C)C(=O)c1cccc(CN2CCOC(Cn3cccn3)C2)c1 (centres undefined)	-0.29
CO[C@H]1CN(C(=O)c2ccc(C)o2)[C@@H]2CCCO[C@H]12	-153
Cc1oc(C)c(C(=O)NCc2ccccc2S(=O)(=O)N(C)C)c1C	1.97
